Activity calls are given as the source filed them. No cut-off for these calls is given here.
How the values were obtained:
[1] = tested on: Platelet; test: Cytotoxicity against platelets in human PRP assessed as reduction in cell viability measured after 48 hrs by MTS assay; format: cell-based
How it was run: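 Washed human platelets from PRP were kept in HEPES Tyrode's buffer with 1 µM PGE1 and 0.2 units/mL apyrase at 2×10^8/mL.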

[2] = biological target: T1, von Hippel-Lindau disease tumor suppressor/Bcl-2-like protein 1 (Homo sapiens, UniProt Q07817+P40337); test: Binding affinity to VHL/ BCL-XL in human RS4-11 cells assessed as ternary complex formation at up to 300 nM measured after 12 hrs by immunoprecipitation assay; format: cell-based
Target sequence in this assay (P40337 whole entry, looked up): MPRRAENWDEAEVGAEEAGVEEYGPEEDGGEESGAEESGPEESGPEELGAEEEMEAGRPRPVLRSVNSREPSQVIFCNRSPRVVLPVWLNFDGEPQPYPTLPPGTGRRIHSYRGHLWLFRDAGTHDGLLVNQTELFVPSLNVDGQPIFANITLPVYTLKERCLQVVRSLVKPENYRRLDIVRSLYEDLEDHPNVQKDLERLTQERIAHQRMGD
Target sequence in this assay (Q07817 whole entry, looked up): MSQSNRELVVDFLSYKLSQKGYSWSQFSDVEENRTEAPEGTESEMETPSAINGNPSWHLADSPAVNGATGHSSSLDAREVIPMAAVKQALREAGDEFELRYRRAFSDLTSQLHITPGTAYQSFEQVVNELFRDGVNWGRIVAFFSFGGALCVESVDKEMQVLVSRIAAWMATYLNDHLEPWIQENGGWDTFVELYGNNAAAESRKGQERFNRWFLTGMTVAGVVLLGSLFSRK

[3] = biological target: T2, von Hippel-Lindau disease tumor suppressor/Apoptosis regulator Bcl-2 (Homo sapiens) (UniProt P10415+P40337); test: Binding affinity to VHL/BCL-2 in human RS4-11 cells assessed as ternary complex formation at up to 300 nM measured after 12 hrs by immunoprecipitation assay; format: cell-based
[4] = biological target: T1, von Hippel-Lindau disease tumor suppressor/Bcl-2-like protein 1; test: Binding affinity to VHL/ BCL-XL in human RS4-11 cells assessed as ternary complex formation at up to 300 nM measured after 12 hrs in presence of VHL-032 by immunoprecipitation assay; format: cell-based
Target sequence in this assay (P40337 whole entry, looked up): as the sequence (P40337 whole entry, looked up) above
Target sequence in this assay (Q07817 whole entry, looked up): as the sequence (Q07817 whole entry, looked up) above

[5] = tested on: RS4-11; test: Cytotoxicity against human RS4-11 cells assessed as reduction in cell viability measured after 48 hrs by MTS assay; format: functional, cell-based; details: RS4-11, 48 h
[6] = tested on: MOLT-4; test: Cytotoxicity against human MOLT-4 cells assessed as reduction in cell viability measured after 48 hrs by MTS assay; format: functional, cell-based; details: MOLT-4, 48 h
[7] = biological target: T1, von Hippel-Lindau disease tumor suppressor/Bcl-2-like protein 1; test: Protac activity at VHL/BCL-XL in human MOLT-4 assessed as decrease in BCL-XL protein level at up to […] measured after 16 hrs by Western blot analysis
How it was run: (§1)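 MOLT-4 or RS4;11 cells were treated at a range of concentrations for 16 h. BCL-XL was immunoblotted with β-actin loading control, and band densitometry was normalised to β-actin. Mean ± SD of three independent experiments in triplicate.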
Target sequence in this assay (P40337 whole entry, looked up): as the sequence (P40337 whole entry, looked up) above
Target sequence in this assay (Q07817 whole entry, looked up): as the sequence (Q07817 whole entry, looked up) above

[8] = biological target: T1, von Hippel-Lindau disease tumor suppressor/Bcl-2-like protein 1; test: Protac activity at VHL/BCL-XL in human RS4-11 assessed as decrease in BCL-XL protein level at up to […] measured after 16 hrs by Western blot analysis; how it was run: as §1
Target sequence in this assay (P40337 whole entry, looked up): as the sequence (P40337 whole entry, looked up) above
Target sequence in this assay (Q07817 whole entry, looked up): as the sequence (Q07817 whole entry, looked up) above

[9] = biological target: T1, von Hippel-Lindau disease tumor suppressor/Bcl-2-like protein 1; test: Binding affinity to Halo-tagged VHL/HiBiT-tagged BCL-XL (unknown origin) expressed in HEK293T cells assessed as ternary complex formation at up to 100000 nM measured after 6 hrs by NanoBRET assay; format: cell-based
How it was run: (§2)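 NanoBRET in live HEK 293T cells. Cells were transfected with HaloTag-VHL (1 µg), HiBit-BCL-XL or HiBit-BCL-2 (10 ng) and LgBit (10 ng). After 24 h they were seeded at 2×10^4 per well in Opti-MEM with 4% FBS, with or without HaloTag 618 ligand, and held overnight. Serial compound doses were given for 6 h at 37 °C, then Nano-Glo substrate was added and mBRET ratios read. Mean ± s.e.m. of two experiments in triplicate.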
Target sequence in this assay (P40337 whole entry, looked up): as the sequence (P40337 whole entry, looked up) above
Target sequence in this assay (Q07817 whole entry, looked up): as the sequence (Q07817 whole entry, looked up) above

[10] = biological target: T2, von Hippel-Lindau disease tumor suppressor/Apoptosis regulator Bcl-2 (Homo sapiens); test: Binding affinity to Halo-tagged VHL/HiBiT-tagged BCL-2 (unknown origin) expressed in HEK293T cells assessed as ternary complex formation at up to 100000 nM measured after 6 hrs by NanoBRET assay; format: cell-based; how it was run: as §2
[11] = biological target: T2, von Hippel-Lindau disease tumor suppressor/Apoptosis regulator Bcl-2 (Homo sapiens); test: Binding affinity to VHL/BCL-2 in human RS4-11 cells assessed as ternary complex formation at up to 300 nM measured after 12 hrs in presence of VHL-032 by immunoprecipitation assay; format: cell-based
[12] = biological target: T1, von Hippel-Lindau disease tumor suppressor/Bcl-2-like protein 1; test: Protac activity at VHL/BCL-XL in human RS4-11 cells assessed as decrease in BCL-XL protein level by densitometric analysis; format: cell-based; how it was run: as §1
Target sequence in this assay (Q07817 whole entry): as the sequence (Q07817 whole entry, looked up) above
Target sequence in this assay (P40337 whole entry): as the sequence (P40337 whole entry, looked up) above

[13] = biological target: T1, von Hippel-Lindau disease tumor suppressor/Bcl-2-like protein 1; test: Protac activity at VHL/BCL-XL in human MOLT-4 cells assessed as decrease in BCL-XL protein level by densitometric analysis; format: cell-based; how it was run: as §1
Target sequence in this assay (Q07817 whole entry): as the sequence (Q07817 whole entry, looked up) above
Target sequence in this assay (P40337 whole entry): as the sequence (P40337 whole entry, looked up) above

[14] = biological target: Bcl-2-like protein 1 (Homo sapiens, UniProt Q07817); test: Displacement of biotin-tagged LWAAQRYGRELRRMSDEFEGSFKGL from human BCL-XL expressed in Escherichia coli measured after 2 hrs by AlphaScreen assay
How it was run: (§3)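 AlphaScreen displacement, run with or without VCB. Anti-His acceptor beads were added for 1 h at room temperature, then streptavidin donor beads for 30 min in the dark. Ki was fitted by one-site competitive model from peptide concentration and measured Kd values; reported as mean ± SD of at least two experiments in triplicate.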

[15] = biological target: Apoptosis regulator Bcl-2 (Homo sapiens, UniProt P10415); test: Displacement of biotin-tagged MRPEPATIAQELRRIGDEFNA from C-terminal His-tagged human BCL-2 (1` to 211 residues) expressed in Escherichia coli measured after 2 hrs by AlphaScreen assay; how it was run: as §3
[16] = Binding affinity to human BCL-XL expressed in Escherichia coli/recombinant human VHL (54 to end residues) fused to human N-terminal GST-tagged elongin-C/elongin -B/N-terminal His-tagged CUL2/Rbx1 expressed in baculovirus infected Sf21 insect cells measured after 2 hrs by AlphaScreen assay
How it was run: (§4)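 AlphaScreen displacement, run with or without VCB. Biotin-Bim (80 nM, for BCL-2) or biotin-Bad (16 nM, for BCL-XL) was combined with serially diluted compound and 6×His protein in 25 mM HEPES pH 7.5, 100 mM NaCl, 0.1% BSA, 0.005% Tween 20. Anti-His acceptor beads were added for 1 h at room temperature, then streptavidin donor beads for 30 min in the dark. Ki was fitted by one-site competitive model from peptide concentration and measured Kd values; reported as mean ± SD of at least two experiments in triplicate.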

[17] = Binding affinity to C-terminal His-tagged human BCL-2 (1 to 211 residues) expressed in Escherichia coli/recombinant human VHL (54 to end residues) fused to human N-terminal GST-tagged elongin-C/elongin -B/N-terminal His-tagged CUL2/Rbx1 expressed in baculovirus infected Sf21 insect cells measured after 2 hrs by AlphaScreen assay; how it was run: as §4
[18] = Binding affinity to human BCL-XL expressed in Escherichia coli/recombinant human VHL (54 to end residues) fused to human N-terminal GST-tagged elongin-C/elongin -B/N-terminal His-tagged CUL2/Rbx1 expressed in baculovirus infected Sf21 insect cells assessed as ternary complex formation at up to 100000 nM measured after 30 mins by AlphaLISA assay
How it was run: (§5)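 Cell-free ternary complex AlphaLISA: 6×His-tagged BCL-XL, BCL-2 or MCL-1 (20 nM) mixed with serially diluted compound (4× dilution) and GST-VCB (20 nM) in 25 mM HEPES pH 7.5, 100 mM NaCl, 0.1% BSA, 0.005% Tween 20. After 30 min at room temperature, glutathione donor beads were added for 15 min, then anti-His acceptor beads for 45 min in the dark. Luminescence was plotted against log compound concentration.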

[19] = Binding affinity to C-terminal His-tagged human BCL-2 (1 to 211 residues) expressed in Escherichia coli/recombinant human VHL (54 to end residues) fused to human N-terminal GST-tagged elongin-C/elongin -B/N-terminal His-tagged CUL2/Rbx1 expressed in baculovirus infected Sf21 insect cells assessed as ternary complex formation at up to 100000 nM measured after 30 mins by AlphaLISA assay; how it was run: as §5
[20] = tested on: RS4-11; test: Cytotoxicity against human RS4-11 cells assessed as reduction in cell viability measured after 48 hrs in presence of VHL-032 by MTS assay; format: functional, cell-based; details: RS4-11, 48 h
How it was run: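 RS4;11 cells were pretreated with 10 µM VHL-032, then exposed to compound for 48 h. Viability was read by MTS; three independent experiments in triplicate.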

[21] = biological target: T1, von Hippel-Lindau disease tumor suppressor/Bcl-2-like protein 1; test: Protac activity at VHL/BCL-XL in human MOLT-4 cells assessed as induction of BCL-XL degradation measured after 16 hrs by Western blot analysis; format: cell-based; how it was run: as §1
Target sequence in this assay (Q07817 whole entry): as the sequence (Q07817 whole entry, looked up) above
Target sequence in this assay (P40337 whole entry): as the sequence (P40337 whole entry, looked up) above

T2 sequence (P10415 whole entry, looked up): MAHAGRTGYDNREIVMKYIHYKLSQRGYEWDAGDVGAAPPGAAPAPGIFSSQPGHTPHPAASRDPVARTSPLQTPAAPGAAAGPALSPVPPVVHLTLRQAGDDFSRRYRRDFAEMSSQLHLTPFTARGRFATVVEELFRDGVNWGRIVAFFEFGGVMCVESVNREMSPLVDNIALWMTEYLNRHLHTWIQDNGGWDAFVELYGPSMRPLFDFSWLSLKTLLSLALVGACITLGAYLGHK
T2 sequence (P40337 whole entry, looked up): as the sequence (P40337 whole entry, looked up) above
Chain of Bcl-2-like protein 1 (Q07817 whole entry): as the sequence (Q07817 whole entry, looked up) above
Chain of Apoptosis regulator Bcl-2 (P10415 whole entry, the tested form may be a part): as the sequence (P10415 whole entry, looked up) above

## CC1(C)CCC(c2ccc(Cl)cc2)=C(CN2CCN(c3ccc(C(=O)NS(=O)(=O)c4ccc(N[C@H](CCN5CCOCC5)CSc5ccccc5)c(S(=O)(=O)C(F)(F)F)c4)cc3)CC2)C1 [NAVITOCLAX]
[1]
  IC50: 0.325 µM
[2]
  Activity: Active
[3]
  Activity: Active
[4]
  Activity: inactive

## Cc1ncsc1-c1ccc([C@H](C)NC(=O)[C@@H]2C[C@H](O)CN2C(=O)[C@@H](NC(=O)CCCCCCCCC(=O)NC[C@]2(C)CCC(c3ccc(Cl)cc3)=C(CN3CCN(c4ccc(C(=O)NS(=O)(=O)c5ccc(N[C@H](CCN6CCOCC6)CSc6ccccc6)c(S(=O)(=O)C(F)(F)F)c5)cc4)CC3)C2)C(C)(C)C)cc1
[5]
  IC50: 0.328 µM
[6]
  IC50: 0.821 µM
[7]
  Activity: inactive
[8]
  Activity: inactive
[9]
  Activity: inactive
[10]
  Activity: inactive
[2]
  Activity: Active
[4]
  Activity: inactive
[11]
  Activity: inactive

## Cc1ncsc1-c1ccc([C@H](C)NC(=O)[C@@H]2C[C@@H](O)CN2C(=O)[C@@H](NC(=O)CCCCC(=O)NCC2(C)CCC(c3ccc(Cl)cc3)=C(CN3CCN(c4ccc(C(=O)NS(=O)(=O)c5ccc(N[C@H](CCN6CCOCC6)CSc6ccccc6)c(S(=O)(=O)C(F)(F)F)c5)cc4)CC3)C2)C(C)(C)C)cc1 (some centres undefined)
[5]
  IC50: 0.304 µM
[6]
  IC50: 0.34 µM

## Cc1ncsc1-c1ccc([C@H](C)NC(=O)[C@@H]2C[C@@H](O)CN2C(=O)[C@@H](NC(=O)CCCCCCCC(=O)NCC2(C)CCC(c3ccc(Cl)cc3)=C(CN3CCN(c4ccc(C(=O)NS(=O)(=O)c5ccc(N[C@H](CCN6CCOCC6)CSc6ccccc6)c(S(=O)(=O)C(F)(F)F)c5)cc4)CC3)C2)C(C)(C)C)cc1 (some centres undefined)
[5]
  IC50: 0.0437 µM
[6]
  IC50: 0.125 µM

## Cc1ncsc1-c1ccc([C@H](C)NC(=O)[C@@H]2C[C@@H](O)CN2C(=O)[C@@H](NC(=O)CCCCCCC(=O)NCC2(C)CCC(c3ccc(Cl)cc3)=C(CN3CCN(c4ccc(C(=O)NS(=O)(=O)c5ccc(N[C@H](CCN6CCOCC6)CSc6ccccc6)c(S(=O)(=O)C(F)(F)F)c5)cc4)CC3)C2)C(C)(C)C)cc1 (some centres undefined)
[5]
  IC50: 0.108 µM
[6]
  IC50: 0.219 µM

## Cc1ncsc1-c1ccc([C@H](C)NC(=O)[C@@H]2C[C@@H](O)CN2C(=O)[C@@H](NC(=O)CCCCCCCCCCC(=O)NCC2(C)CCC(c3ccc(Cl)cc3)=C(CN3CCN(c4ccc(C(=O)NS(=O)(=O)c5ccc(N[C@H](CCN6CCOCC6)CSc6ccccc6)c(S(=O)(=O)C(F)(F)F)c5)cc4)CC3)C2)C(C)(C)C)cc1 (some centres undefined)
[5]
  IC50: 0.0963 µM
[6]
  IC50: 0.112 µM

## Cc1ncsc1-c1ccc([C@H](C)NC(=O)[C@@H]2C[C@@H](O)CN2C(=O)[C@@H](NC(=O)CCCCCCCCCCCC(=O)NCC2(C)CCC(c3ccc(Cl)cc3)=C(CN3CCN(c4ccc(C(=O)NS(=O)(=O)c5ccc(N[C@H](CCN6CCOCC6)CSc6ccccc6)c(S(=O)(=O)C(F)(F)F)c5)cc4)CC3)C2)C(C)(C)C)cc1 (some centres undefined)
[5]
  IC50: 0.41 µM
[6]
  IC50: 0.334 µM

## Cc1ncsc1-c1ccc([C@H](C)NC(=O)[C@@H]2C[C@@H](O)CN2C(=O)[C@@H](NC(=O)CCCCCCCCC(=O)NC[C@@]2(C)CCC(c3ccc(Cl)cc3)=C(CN3CCN(c4ccc(C(=O)NS(=O)(=O)c5ccc(N[C@H](CCN6CCOCC6)CSc6ccccc6)c(S(=O)(=O)C(F)(F)F)c5)cc4)CC3)C2)C(C)(C)C)cc1
[1]
  IC50: 9.85 µM
[12]
  DC50: 0.0752 µM
[13]
  DC50: 0.127 µM
[5]
  IC50: 0.418 µM
[6]
  IC50: 0.17 µM
[14]
  Ki: 0.00275 µM
[15]
  Kd: 0.00147 µM
[16]
  Kd: 0.00064 µM
[17]
  Kd: 0.00055 µM
[18]
  Activity: Active
[19]
  Activity: Active
[9]
  Activity: Active
[10]
  Activity: Active
[20]
  IC50: 1.04 µM

## Cc1ncsc1-c1ccc([C@H](C)NC(=O)[C@@H]2C[C@@H](O)CN2C(=O)[C@@H](NC(=O)CCCCCC(=O)NCC2(C)CCC(c3ccc(Cl)cc3)=C(CN3CCN(c4ccc(C(=O)NS(=O)(=O)c5ccc(N[C@H](CCN6CCOCC6)CSc6ccccc6)c(S(=O)(=O)C(F)(F)F)c5)cc4)CC3)C2)C(C)(C)C)cc1 (some centres undefined)
[6]
  IC50: 0.307 µM

## Cc1ncsc1-c1ccc([C@H](C)NC(=O)[C@@H]2C[C@@H](O)CN2C(=O)[C@@H](NC(=O)CCCCCCCCC(=O)NCC2(C)CCC(c3ccc(Cl)cc3)=C(CN3CCN(c4ccc(C(=O)NS(=O)(=O)c5ccc(N[C@H](CCN6CCOCC6)CSc6ccccc6)c(S(=O)(=O)C(F)(F)F)c5)cc4)CC3)C2)C(C)(C)C)cc1 (some centres undefined)
[1]
  IC50: 2.9 µM
[12]
  DC50: 0.0226 µM
[13]
  DC50: 0.0316 µM
[21]
  DC50: 0.0272 µM
[5]
  IC50: 0.0233 µM
[6]
  IC50: 0.0321 µM
[9]
  Activity: Active
[10]
  Activity: Active
[20]
  IC50: 0.481 µM

## Cc1ncsc1-c1ccc([C@H](C)NC(=O)[C@@H]2C[C@@H](O)CN2C(=O)[C@@H](NC(=O)CCCCCCCCCC(=O)NCC2(C)CCC(c3ccc(Cl)cc3)=C(CN3CCN(c4ccc(C(=O)NS(=O)(=O)c5ccc(N[C@H](CCN6CCOCC6)CSc6ccccc6)c(S(=O)(=O)C(F)(F)F)c5)cc4)CC3)C2)C(C)(C)C)cc1 (some centres undefined)
[5]
  IC50: 0.0292 µM
[6]
  IC50: 0.0746 µM
